Test results published in ChEMBL document CHEMBL4043295, “Marbostat-100 Defines a New Class of Potent and Selective Antiinflammatory and Antirheumatic Histone Deacetylase 6 Inhibitors” (J Med Chem, 2018).
Activity calls are given as the source filed them. No cut-off for these calls is given here.

Key:
Mus musculus [1] = test: Toxicity in DBA/1J mouse collagen-induced arthritis model assessed as effect on red blood cell count at 30 mg/kg, ip administered every morning for 12 to 14 days measured post last dose relative to vehicle-treated control; type: organism-based; settings: in vivo
[2] = biological target: T1, Protein deacetylase HDAC6 (Homo sapiens) (UniProt Q9UBN7); settings: 50 nM
T1 sequence (whole entry): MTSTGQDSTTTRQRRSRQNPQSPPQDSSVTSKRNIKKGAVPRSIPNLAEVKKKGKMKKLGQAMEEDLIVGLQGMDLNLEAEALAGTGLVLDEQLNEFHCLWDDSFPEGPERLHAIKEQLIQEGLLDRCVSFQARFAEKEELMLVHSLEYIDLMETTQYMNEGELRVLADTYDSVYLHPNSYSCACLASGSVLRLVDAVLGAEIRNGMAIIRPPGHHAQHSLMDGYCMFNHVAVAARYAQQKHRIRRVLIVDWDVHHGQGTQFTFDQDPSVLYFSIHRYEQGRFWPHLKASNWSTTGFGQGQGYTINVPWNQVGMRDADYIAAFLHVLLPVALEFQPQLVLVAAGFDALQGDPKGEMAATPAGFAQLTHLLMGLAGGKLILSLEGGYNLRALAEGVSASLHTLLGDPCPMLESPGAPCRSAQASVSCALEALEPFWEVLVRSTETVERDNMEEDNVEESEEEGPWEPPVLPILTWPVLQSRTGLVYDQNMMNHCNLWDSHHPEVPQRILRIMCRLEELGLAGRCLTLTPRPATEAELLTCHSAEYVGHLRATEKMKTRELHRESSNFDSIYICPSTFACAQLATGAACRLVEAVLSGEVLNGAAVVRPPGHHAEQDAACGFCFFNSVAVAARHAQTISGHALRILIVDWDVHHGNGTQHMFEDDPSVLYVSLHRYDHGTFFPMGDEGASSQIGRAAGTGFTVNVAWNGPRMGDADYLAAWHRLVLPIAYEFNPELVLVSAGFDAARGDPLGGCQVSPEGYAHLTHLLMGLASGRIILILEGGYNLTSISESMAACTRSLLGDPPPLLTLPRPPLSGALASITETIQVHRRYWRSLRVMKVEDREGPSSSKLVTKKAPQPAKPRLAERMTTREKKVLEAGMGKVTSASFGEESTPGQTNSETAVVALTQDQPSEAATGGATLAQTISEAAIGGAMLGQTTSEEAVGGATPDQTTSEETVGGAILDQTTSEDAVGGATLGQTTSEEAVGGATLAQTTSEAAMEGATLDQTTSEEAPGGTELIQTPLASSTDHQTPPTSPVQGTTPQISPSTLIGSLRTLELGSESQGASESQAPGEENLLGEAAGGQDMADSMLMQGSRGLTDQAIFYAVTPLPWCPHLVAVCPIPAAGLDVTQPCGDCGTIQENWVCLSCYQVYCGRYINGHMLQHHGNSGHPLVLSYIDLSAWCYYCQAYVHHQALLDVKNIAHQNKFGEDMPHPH

Histone deacetylase 1 = Histone deacetylase 1 (Homo sapiens, UniProt Q13547); test: Inhibition of recombinant human C-terminal FLAG/His-tagged HDAC1 expressed in baculovirus-infected Sf21 insect cells using RHKK(Ac)AMC as substrate after 60 mins by fluorimeter
MV4-11 = test: Cell cycle arrest in human MV4-11 cells at 50 nM to 1 uM after 24 hrs by propidium iodide staining-based flow cytometric method; type: functional
Method in brief: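 Cells were stained with propidium iodide and analysed by flow cytometry for cell-cycle distribution and the subG1 fraction (fragmented DNA). Representative of at least two independent experiments.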

[3] = biological target: T2, Polyamine deacetylase HDAC10 (Homo sapiens, UniProt Q969S8); test: Inhibition of recombinant human HDAC10 expressed in baculovirus-infected insect cells using fluorogenic peptide RHKKAc as substrate by fluorimeter
T2 sequence (Q969S8 whole entry): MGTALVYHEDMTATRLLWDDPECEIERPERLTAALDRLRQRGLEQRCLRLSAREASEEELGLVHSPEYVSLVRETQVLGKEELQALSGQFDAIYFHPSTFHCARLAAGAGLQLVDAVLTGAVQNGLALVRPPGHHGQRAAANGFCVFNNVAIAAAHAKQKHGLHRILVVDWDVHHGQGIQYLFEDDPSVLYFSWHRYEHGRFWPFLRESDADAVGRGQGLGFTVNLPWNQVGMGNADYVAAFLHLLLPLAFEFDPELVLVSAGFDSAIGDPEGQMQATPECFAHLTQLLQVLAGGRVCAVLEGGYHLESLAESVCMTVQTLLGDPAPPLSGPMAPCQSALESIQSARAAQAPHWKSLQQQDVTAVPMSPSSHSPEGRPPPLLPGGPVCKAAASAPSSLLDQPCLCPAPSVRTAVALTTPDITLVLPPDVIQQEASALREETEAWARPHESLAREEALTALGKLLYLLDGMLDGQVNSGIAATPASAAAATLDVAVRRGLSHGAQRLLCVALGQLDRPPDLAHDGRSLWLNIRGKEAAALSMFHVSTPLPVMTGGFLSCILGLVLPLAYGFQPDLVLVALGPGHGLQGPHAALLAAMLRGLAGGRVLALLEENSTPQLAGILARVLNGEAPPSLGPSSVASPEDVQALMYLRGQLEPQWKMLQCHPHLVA

Mus musculus [4] = test: Antiarthritic activity in DBA/1J mouse collagen-induced arthritis model assessed as loss of body weight at 30 mg/kg, ip administered every morning for 1 week measured during compound dosing; type: functional, organism-based
Mus musculus [5] = test: Toxicity in DBA/1J mouse collagen-induced arthritis model assessed as effect on hemoglobin concentration at 30 mg/kg, ip administered every morning for 12 to 14 days measured post last dose relative to vehicle-treated control; type: organism-based; settings: in vivo
[6] = Inhibition of class 1 HDAC in human MV4-11 cells assessed as induction of histone hyperacetylation at 50 nM to 10 uM after 24 hrs by Western blot method; type: cell-based; settings: 0.05 µM
Method in brief: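 MV4-11 cells were exposed to the inhibitor, from 5 nM to 10 µM for 24 h or at 50 nM for 10 min to 48 h. Lysates were immunoblotted for acetylated tubulin, acetylated histone H3 and HDAC6. Acetyl-tubulin was quantified by densitometry normalised to HSP90. MS-275 at 5 µM for 24 h was the comparator. Blots are representative of at least two independent experiments.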

Mus musculus [7] = test: Antiarthritic activity in DBA/1J mouse collagen-induced arthritis model assessed as decrease in histological scores at 30 mg/kg, ip administered every morning for 12 to 14 days measured during compound dosing relative to vehicle-treated control; type: functional; set-up: scale not given: the % may be the effect or the level left
Method in brief: (§1)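 Collagen type II-induced arthritis in mice, treated at 30 mg/kg versus vehicle. Arthritic paws were assessed histologically for synovial inflammation, cellular invasion, cartilage degradation and bone erosion.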

Mus musculus [8] = test: Toxicity in DBA/1J mouse collagen-induced arthritis model assessed as effect on white blood cell count at 30 mg/kg, ip administered every morning for 12 to 14 days measured post last dose relative to vehicle-treated control; type: organism-based; settings: in vivo
Mus musculus [9] = test: Antiarthritic activity in DBA/1J mouse collagen-induced arthritis model assessed as decrease in sign of synovial inflammation at 30 mg/kg, ip administered every morning for 12 to 14 days; type: functional, organism-based; method in brief: as §1

Chain of Histone deacetylase 1 (Q13547 whole entry): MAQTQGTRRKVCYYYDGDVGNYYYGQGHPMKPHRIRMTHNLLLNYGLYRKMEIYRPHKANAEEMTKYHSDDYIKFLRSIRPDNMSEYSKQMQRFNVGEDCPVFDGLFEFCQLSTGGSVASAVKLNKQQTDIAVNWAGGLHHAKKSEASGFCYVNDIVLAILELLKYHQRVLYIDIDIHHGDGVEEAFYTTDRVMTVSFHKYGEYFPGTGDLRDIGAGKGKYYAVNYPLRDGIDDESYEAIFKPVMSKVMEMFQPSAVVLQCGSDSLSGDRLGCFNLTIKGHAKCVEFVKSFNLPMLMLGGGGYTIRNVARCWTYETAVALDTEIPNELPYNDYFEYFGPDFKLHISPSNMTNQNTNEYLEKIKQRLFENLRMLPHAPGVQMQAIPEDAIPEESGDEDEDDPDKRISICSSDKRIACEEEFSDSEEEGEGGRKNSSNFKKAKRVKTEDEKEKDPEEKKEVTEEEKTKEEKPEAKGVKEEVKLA

- inhibition [2]: Active
- Ki (Histone deacetylase 1): 0.358 µM
- Ki [3]: 0.452 µM
- inhibition (INH) [6]: Not Active
Compound: CN1C(=O)C2CN(Cc3c2c2ccccc2n3Cc2ccc(C(=O)NO)cc2)C1=O (stereo unspecified)
- Activity (Mus musculus [1]): Non-Toxic
- Activity (MV4-11): inactive
- Activity (Mus musculus [4]): Active
- Activity (Mus musculus [5]): Non-Toxic
- Activity (Mus musculus [7]): 50%
- Activity (Mus musculus [8]): Non-Toxic
- Activity (Mus musculus [9]): Active
